ChEMBL document CHEMBL1938288, “Discovery, synthesis, and pharmacological evaluation of spiropiperidine hydroxamic acid based derivatives as structurally novel histone deacetylase (HDAC) inhibitors” (J Med Chem, 2011)
Active and inactive are the calls of the source. The calls are words filed in the database; no cut-off is given here.

Legend:
[1] = tested on: Mus musculus; assay: Toxicity in human HCT116 cells xenografted CD1 nude mouse assessed as signs of toxicity at 35 to 150 mg/kg, po administered for 5 days/week for 17 days; type: organism-based, HCT-116; set-up: dose 35-150 mg/kg, route oral; conditions: in vivo
[2] = target: T1, Histone deacetylase 8 (Homo sapiens, UniProt Q9BY41); assay: Inhibition of HDAC8 using carboxyfluorescein-labeled peptide as substrate after 17 hrs by fluorescence assay
T1 sequence (Q9BY41 whole entry): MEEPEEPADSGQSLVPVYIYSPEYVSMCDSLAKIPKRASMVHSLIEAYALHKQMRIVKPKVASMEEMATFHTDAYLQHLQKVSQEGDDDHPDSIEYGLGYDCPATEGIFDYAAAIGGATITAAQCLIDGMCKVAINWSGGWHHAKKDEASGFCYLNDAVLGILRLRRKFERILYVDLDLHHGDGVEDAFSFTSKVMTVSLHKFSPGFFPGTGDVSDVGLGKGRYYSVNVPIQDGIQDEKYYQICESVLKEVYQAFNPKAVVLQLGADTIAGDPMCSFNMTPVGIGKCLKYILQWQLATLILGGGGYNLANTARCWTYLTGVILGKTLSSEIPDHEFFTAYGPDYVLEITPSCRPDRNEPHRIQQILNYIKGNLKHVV
How it was run: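 Purified HDAC isoforms incubated with compound and 1 μM carboxyfluorescein-labelled peptide for 17 h at 25 °C. Reaction stopped with HEPES/0.08% SDS. Substrate and product separated electrophoretically and read by fluorescence. Run in duplicate. IC50 from 12-point curves by nonlinear regression.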

[3] = Oral bioavailability in CD1 mouse at 15 mg/kg; type: ADME, organism-based; conditions: in vivo
How it was run: (§1)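 Single dose to male CD-1 mice, either iv at 5 mg/kg or oral at 15 mg/kg. Plasma pharmacokinetic parameters were calculated from these dosings.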

[4] = target: Histone deacetylase (Homo sapiens) (UniProt Q13547+O15379+Q9UBN7+Q92769+Q9UQL6+Q8WUI4+Q9BY41+Q96DB2+P56524+Q9UKV0+Q969S8); conditions: HCT-116, 100 uM
[5] = tested on: HCT-116; assay: Antiproliferative activity against human HCT116 cells after 72 hrs by CellTiter-Glo luminescent cell viability assay; type: functional, cell-based; conditions: HCT-116, 72 h
How it was run: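 Cells in exponential growth exposed to a range of inhibitor concentrations for 72 h. CellTiter-Glo reagent added, mixed 2 min to lyse cells, luminescence read 10 min later. IC50 derived from the concentration–response. Replicates n ≥ 2, mean shown.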

[6] = AUC (0 to infinity) in CD1 mouse at 5 mg/kg, iv; type: ADME, organism-based; set-up: time infinity, dose 5 mg/kg, route intravenous; conditions: plasma; how it was run: as §1
[7] = tested on: HCT-116; assay: Antitumor activity against human HCT116 cells xenografted in po dosed CD1 nude mouse assessed as reduced tumor volume administered for 5 days/week for 17 days; type: functional, organism-based
How it was run: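 Female CD-1 nude mice bearing subcutaneous flank HCT-116 tumours (5 × 10⁶ cells injected). Dosing began at about 100 mm³ tumour volume. Given orally at 35–150 mg/kg in water with 5% DMSO and 9.5% encapsin, 5 days/week for 17 days. Tumour volume tracked against vehicle controls. T/C = mean relative tumour volume treated / control.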

[8] = Cmax in CD1 mouse at 15 mg/kg, po; type: ADME, organism-based; set-up: dose 15 mg/kg, route oral; conditions: in vivo; how it was run: as §1
[9] = tested on: HCT-116; assay: Cell cycle arrest in human HCT116 cells assessed as decrease in G2/M phase cells at 0.3 uM after 24 hrs by flow cytometry; type: functional, cell-based
How it was run: (§2)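 HCT-116 cells treated for 24 h at several concentrations. Harvested, fixed in 70% ethanol at -20 °C, RNase treated (1 mg/mL), stained with propidium iodide. DNA content measured by flow cytometry to give phase distribution, including the subG1 population.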

[10] = AUC (0 to infinity) in CD1 mouse at 15 mg/kg, po; type: ADME, organism-based; set-up: time infinity, dose 15 mg/kg, route oral; conditions: plasma; how it was run: as §1
[11] = tested on: HCT-116; assay: Cell cycle arrest in human HCT116 cells assessed as accumulation at subG1 phase after 24 hrs by flow cytometry; type: functional, cell-based; how it was run: as §2
[12] = tested on: Mus musculus; assay: Increase of histone H4 cetylation in human HCT116 cells xenografted in CD1 mouse at 35 to 150 mg/kg, po administered for 5 days/week for 17 days by immunohistochemistry; type: functional, organism-based; conditions: HCT-116
How it was run: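 Xenograft tumours from the oral efficacy study were collected 2 h after the last dose. They were formalin-fixed, paraffin-embedded, unmasked in TEG buffer pH 9, treated 5 min with 3% H2O2, and incubated overnight at 4 °C with anti-acetyl-histone H4. Staining was developed by HRP detection with hematoxylin counterstain. Positive cells and signal intensity were compared with vehicle.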

[13] = tested on: HCT-116; assay: Cell cycle arrest in human HCT116 cells assessed as accumulation at G2M phase at 1 to 3 uM after 24 hrs by flow cytometry; type: functional, cell-based; how it was run: as §2
[14] = species: Mus musculus; assay: Hepatic blood flow in mouse; type: ADME, organism-based, Liver
[15] = tested on: Mus musculus; assay: Toxicity in human HCT116 cells xenografted CD1 nude mouse assessed as change in body weight at 35 to 150 mg/kg, po administered for 5 days/week for 17 days; type: organism-based, HCT-116; set-up: dose 35-150 mg/kg, route oral; conditions: in vivo

IC50 [2]: 1.76 µM
bioavailability [3]: 31.5%
inhibition [4]: Active
IC50 [5]: 0.477 µM
AUC(0-inf) [6]: 847 ng·h/mL
Cmax [8]: 823 nM
AUC(0-inf) [10]: 800 ng·h/mL
QH [14]: 90 mL/min/kg
SMILES: O=C(/C=C/c1ccc2c(c1)C(=O)CC1(CCN(Cc3ccccc3)CC1)O2)NO
Activity [1]: Non-toxic
Activity [7]: Dose-dependent effect
Activity [9]: Active
Activity [11]: Dose-dependent effect
Activity [12]: Active
Activity [13]: Active
Activity [15]: Non-toxic
